Source: ChEMBL document CHEMBL5230169, “QSAR, structure-based pharmacophore modelling and biological evaluation of novel platelet ADP receptor (P2Y12) antagonist” (RSC Med Chem, 2023)

Assays:
Type in all cases: cell-based
[1] = molecular target: P2Y purinoceptor 12 (Homo sapiens) (UniProt Q9H244); assay: Antagonist activity at P2Y12 receptor in human blood platelets assessed as inhibition of ADP-induced platelet aggregation at 0.1 uM compound preincubated with blood for 5 mins prior to ADP addition by electrode aggregometry assay
Outline: (§1)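 Fresh hirudin-anticoagulated human whole blood from volunteers free of medication for seven days, tested within two hours of venepuncture. 300 μL blood mixed with 300 μL pre-warmed isotonic saline containing compound (0, 0.1, 1, 10 or 100 μM final) or vehicle (1% DMSO final). Incubated 5 min at 37 °C, then 20 μL 0.2 mM ADP added.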

[2] = molecular target: P2Y purinoceptor 12 (Homo sapiens) (UniProt Q9H244); assay: Antagonist activity at P2Y12 receptor in human blood platelets assessed as inhibition of ADP-induced platelet aggregation at 1 uM compound preincubated with blood for 5 mins prior to ADP addition by electrode aggregometry assay; outline: as §1
[3] = molecular target: P2Y purinoceptor 12 (Homo sapiens) (UniProt Q9H244); assay: Antagonist activity at P2Y12 receptor in human blood platelets assessed as inhibition of ADP-induced platelet aggregation at 10 uM compound preincubated with blood for 5 mins prior to ADP addition by electrode aggregometry assay; conditions: filed as antagonist; outline: as §1

P2Y purinoceptor 12 (Homo sapiens), sequence (Q9H244 whole entry): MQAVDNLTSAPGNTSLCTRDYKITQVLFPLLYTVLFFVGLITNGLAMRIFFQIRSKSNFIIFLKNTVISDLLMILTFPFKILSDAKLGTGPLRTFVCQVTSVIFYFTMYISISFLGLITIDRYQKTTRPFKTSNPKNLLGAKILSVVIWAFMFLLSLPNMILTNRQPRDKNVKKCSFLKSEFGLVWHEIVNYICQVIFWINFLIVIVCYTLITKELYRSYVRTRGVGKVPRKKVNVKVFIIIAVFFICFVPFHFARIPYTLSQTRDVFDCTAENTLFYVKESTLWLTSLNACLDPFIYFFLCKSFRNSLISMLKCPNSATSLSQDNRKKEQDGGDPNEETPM

Structure (SMILES)	inhibition [1] [%]	inhibition [2] [%]	inhibition [3] [%]
CCOC(=O)c1cc(NC(=O)c2cc(NC(=O)c3cc(NC(=O)c4c(-c5ccccc5)noc4C)cn3C)cn2C)cn1C	37	38.2	61.8
O=C(CCCCCCCC(=O)Nc1ccc2[nH]c3ccccc3c(=O)c2c1)Nc1ccc2[nH]c3ccccc3c(=O)c2c1	4.75	22.8	41.1
O=C(CCC(=O)Nc1ccc2[nH]c3ccccc3c(=O)c2c1)Nc1ccc2[nH]c3ccccc3c(=O)c2c1	22.3	33.6	57.8
